Laboratory results from ChEMBL document CHEMBL1138155, “A lactosylated steroid contributes in vivo therapeutic benefits in experimental models of mouse lymphoma and human glioblastoma” (J Med Chem, 2006).

Legend:
PC-3 [1] = assay: Antimigratory activity against human PC3 prostate cancer cell line at 100 nM after 12h; assay type: functional; settings: PC-3, 12 h
Summary of the method: (§1)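 Computer-assisted videomicroscopy tracking of living cultured cells, one image every 4 min over 24 h; migration scored as maximum relative distance from origin (MRDO) per cell, read at 12 or 22 h with compound at 100 nM or without (control). Control normalized to 0%. Triplicate analyses, 121–184 cells per condition; mean ± standard error.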

Mus musculus = assay: Toxicity in mice at 160 mg/kg, ip 28 days post dose; assay type: organism-based; set-up: dose 160 mg/kg, route intraperitoneal; settings: in vivo, 672 h
Summary of the method: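 Healthy, non-tumor-grafted mice received a single acute ip dose of 160 mg/kg. Body weight and survival were recorded over at least 28 days after dosing to detect toxic effects.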

PC-3 [2] = assay: Cytotoxicity against human PC3 prostate cancer cell line; assay type: functional, cell-based
Summary of the method: (§2)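 Colorimetric MTT assay on cultured human cancer cells after 3 days of continuous drug exposure. IC50 is the concentration that reduces overall cell-population growth by 50% relative to untreated cells.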

Hs 683 = assay: Cytotoxicity against human Hs683 cancer cell line; assay type: functional, cell-based; summary of the method: as §2
HCT-15 = assay: Cytotoxicity against human HCT15 colon cancer cell line; assay type: functional, cell-based; summary of the method: as §2
A549 [3] = assay: Antimigratory activity against human A549 NSCLC cell line at 100 nM after 12h; assay type: functional; settings: A549, 12 h; summary of the method: as §1
U373 MG [4] = assay: Antimigratory activity against human U373 glioblastoma cell line at 100nM after 22h; assay type: functional, U-373MG ATCC; summary of the method: as §1
PC-3 [5] = assay: Antimigratory activity against human PC3 prostate cancer cell line at 100 nM after 22h; assay type: functional; settings: PC-3, 22 h; summary of the method: as §1
A549 [6] = assay: Antimigratory activity against human A549 NSCLC cell line at 100 nM after 22h; assay type: functional; settings: A549, 22 h; summary of the method: as §1
MCF7 = assay: Cytotoxicity against human MCF7 breast cancer cell line; assay type: functional, cell-based; summary of the method: as §2
U373 MG [7] = assay: Antimigratory activity against human U373 glioblastoma cell line at 100 nM after 12h; assay type: functional, U-373MG ATCC; summary of the method: as §1
A549 [8] = assay: Cytotoxicity against human A549 NSCLC cell line; assay type: functional, cell-based; summary of the method: as §2
U373 MG [9] = assay: Cytotoxicity against human U373 glioblastoma cell line; assay type: functional, cell-based, U-373MG ATCC; summary of the method: as §2

SMILES	inhibition at 0.1 µM (PC-3 [1])	Activity (Mus musculus)	IC50 (PC-3 [2])	IC50 (Hs 683)	IC50 (HCT-15)	inhibition at 0.1 µM (A549 [3])	inhibition at 0.1 µM (U373 MG [4])	inhibition at 0.1 µM (PC-3 [5])	inhibition at 0.1 µM (A549 [6])	IC50 (MCF7)	inhibition at 0.1 µM (U373 MG [7])	IC50 (A549 [8])	IC50 (U373 MG [9])
COc1ccc(OC)c([C@@H]2C[C@H]3[C@@H]4CC=C5C[C@@H](O[C@@H]6O[C@H](CO[C@H]7O[C@H](CO)[C@@H](O)[C@H](O)[C@H]7O)[C@@H](O)[C@H](O)[C@H]6O)CC[C@]5(C)[C@H]4CC[C@]3(C)[C@H]2C(C)=O)c1	-7%	Non-toxic	> 10 µM	> 10 µM	> 10 µM	-34%	-18%	-9%	-40%	> 10 µM	-18%	> 10 µM	> 10 µM
COc1ccc(OC)c([C@@H]2C[C@H]3[C@@H]4CC=C5C[C@@H](O[C@H]6O[C@H](CO)[C@@H](O[C@H]7O[C@H](CO)[C@@H](O)[C@H](O)[C@H]7O)[C@H](O)[C@H]6O)CC[C@]5(C)[C@H]4CC[C@]3(C)[C@H]2C(C)=O)c1	-5%	Non-toxic	> 10 µM	> 10 µM	> 10 µM	10%	-8%	-5%	5%	> 10 µM	2%	> 10 µM	> 10 µM
